Laboratory results taken from ChEMBL document CHEMBL4130629 (J Med Chem, 2018).
In brackets after ≈: the same amount, converted by molar mass.

Key:
[1] = Metabolic stability in human liver microsomes assessed as parent compound remaining after 10 mins; type: ADME, microsome; conditions: read-out: Stability
Summary of the method: (§1)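 Compound at 3 μM was incubated with human or rat liver microsomes, and the percentage of parent compound remaining was measured after 10 min.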

[2] = tested on: Human immunodeficiency virus 1; assay: Antiviral activity against ENV pseudotyped CCR5-tropic HIV1 […] infected in human HeLa67 cells after 3 days by luciferase reporter gene assay; type: functional, organism-based; conditions: Human immunodeficiency virus 1, HeLa67, 72 h
Summary of the method: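 Single-cycle infection with env-deleted, luciferase-reporter HIV-1 pseudotyped with the JRFL (CCR5) envelope, supplied by transfection; viral titers normalized by luminescence without compound. HeLa 67 cells were infected in the presence of compounds given as 3-fold serial dilutions made from 30 mM DMSO stocks.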

[3] = Half life in Sprague-Dawley rat at 1 mg/kg, iv; type: ADME, organism-based; conditions: in vivo
[4] = AUC in Sprague-Dawley rat at 5 mg/kg, po after 24 hrs; type: ADME, organism-based; parameters: time < 24 hr, dose 5 mg/kg, route oral; conditions: in vivo
Summary of the method: (§2)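 Male Sprague-Dawley rats (300−350 g) with jugular vein and/or bile duct cannulas, n = 3 per route; dosed as a solution in PEG-400/ethanol (90/10). The iv dose was 1 mg/kg given as a 0.5 min bolus, with jugular blood sampled from 2 to 1440 min. The po dose was 5 mg/kg after an overnight fast, sampled from 15 to 1440 min. Plasma was taken from EDTA blood.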

[5] = Volume of distribution at steady state in Sprague-Dawley rat at 1 mg/kg, iv; type: ADME, organism-based; conditions: in vivo, read-out: Vdss; summary of the method: as §2
MT2 = assay: Cytotoxicity against human MT2 cells assessed as decrease in cell viability after 3 days […]; type: functional; conditions: MT2, 72 h
[6] = Permeability in human Caco2 cells; type: ADME, cell-based; conditions: Caco-2, read-out: permeability
[7] = Metabolic stability in rat liver microsomes assessed as parent compound remaining after 10 mins; type: ADME, microsome; conditions: read-out: Stability; summary of the method: as §1
[8] = Clearance in Sprague-Dawley rat at 1 mg/kg, iv; type: ADME, organism-based; conditions: in vivo
[9] = Oral bioavailability in Sprague-Dawley rat at 5 mg/kg; type: ADME, organism-based; conditions: in vivo; summary of the method: as §2
[10] = Half life in human liver microsomes; type: ADME, microsome
[11] = Half life in rat liver microsomes; type: ADME, microsome
[12] = Aqueous solubility of the compound; type: physicochemical; conditions: buffer

Q: Which remaining at 10 min [1] does the source give for `COc1cnc(-c2cnccn2)c2[nH]cc(C(=O)C(=O)N3CCN(C(=O)c4ccccn4)[C@H](C)C3)c12` here?
A: 95%

Q: What about the EC50 [2] of the same compound?
A: 0.4 nM

Q: What about the half-life [3] of the same compound?
A: 2.4 h

Q: What about the AUC at 24 h [4] of the same compound?
A: 7.8 µM·h

Q: What about the Vd [5] of the same compound?
A: 1.1 L/kg

Q: And the CC50 (MT2)?
A: > 300000 nM

Q: And the Papp [6]?
A: 125 nm/s

Q: And the remaining at 10 min [7]?
A: 80%

Q: What about the clearance [8] of the same compound?
A: 0.528 L/h/kg

Q: What about the bioavailability [9] of the same compound?
A: 61%

Q: For `COc1cnc(-n2ccnn2)c2[nH]cc(C(=O)C(=O)N3CCN(C(=O)c4ccccc4)CC3)c12`, which remaining at 10 min [1] is on record?
A: 83%

Q: And the EC50 [2]?
A: 0.07 nM

Q: What about the half-life [3] of the same compound?
A: 1.6 h

Q: What about the AUC at 24 h [4] of the same compound?
A: 43.5 µM·h

Q: And the Vd [5]?
A: 0.23 L/kg

Q: What about the CC50 (MT2) of the same compound?
A: 225000 nM

Q: What about the Papp [6] of the same compound?
A: 78 nm/s

Q: What about the remaining at 10 min [7] of the same compound?
A: 82%

Q: What about the bioavailability [9] of the same compound?
A: 59%

Q: Which results are given for `COc1cnc(-n2cc(C)nn2)c2[nH]cc(C(=O)C(=O)N3CCN(C(=O)c4ccccc4)CC3)c12`?
A: remaining at 10 min [1]: 94%; EC50 [2]: 0.06 nM; CC50 (MT2): > 300000 nM; Papp [6]: 166 nm/s; remaining at 10 min [7]: 84%

Q: Which remaining at 10 min [1] does the source give for `COc1cnc(-n2cnc(C)n2)c2[nH]cc(C(=O)C(=O)N3CCN(C(=O)c4ccccc4)[C@H](C)C3)c12` here?
A: 94%

Q: And the EC50 [2]?
A: 0.18 nM

Q: And the half-life [3]?
A: 3 h

Q: What about the AUC at 24 h [4] of the same compound?
A: 88 µM·h

Q: What about the Vd [5] of the same compound?
A: 0.34 L/kg

Q: What about the CC50 (MT2) of the same compound?
A: > 300000 nM

Q: And the Papp [6]?
A: 128 nm/s

Q: And the remaining at 10 min [7]?
A: 98%

Q: And the bioavailability [9]?
A: 104%

Q: With `COc1cnc(-c2cncc(=O)[nH]2)c2[nH]cc(C(=O)C(=O)N3CCN(C(=O)c4ccccc4)CC3)c12` as the compound, how does the remaining at 10 min [1] read?
A: 100%

Q: And the half-life [10]?
A: > 1.67 h

Q: What about the EC50 [2] of the same compound?
A: 0.21 nM

Q: What about the half-life [3] of the same compound?
A: 0.8 h

Q: What about the AUC at 24 h [4] of the same compound?
A: 0.13 µM·h

Q: What about the Vd [5] of the same compound?
A: 0.18 L/kg

Q: And the CC50 (MT2)?
A: > 300000 nM

Q: And the Papp [6]?
A: 66 nm/s

Q: And the remaining at 10 min [7]?
A: 100%

Q: And the clearance [8]?
A: 0.336 L/h/kg

Q: And the bioavailability [9]?
A: 0.43%

Q: Which results are given for `COc1cnc(-n2cnc(N3CCOCC3)n2)c2[nH]cc(C(=O)C(=O)N3CCN(C(=O)c4ccccc4)CC3)c12`?
A: remaining at 10 min [1]: 64%; EC50 [2]: 0.07 nM; half-life [3]: 1.5 h; AUC at 24 h [4]: 13 µM·h; Vd [5]: 0.26 L/kg; CC50 (MT2): 203000 nM; Papp [6]: 58 nm/s; remaining at 10 min [7]: 89%; clearance [8]: 0.366 L/h/kg; bioavailability [9]: 52%

Q: What does the source list for `COc1cnc(-n2ccc(CN(C)C)n2)c2[nH]cc(C(=O)C(=O)N3CCN(C(=O)c4ccccc4)CC3)c12`?
A: remaining at 10 min [1]: 100%; EC50 [2]: 0.27 nM; CC50 (MT2): > 150000 nM; Papp [6]: 15 to 41 nm/s; remaining at 10 min [7]: 100%

Q: For `COc1cnc(-c2cncnc2)c2[nH]cc(C(=O)C(=O)N3CCN(C(=O)c4ccccc4)CC3)c12`, which half-life [10] is on record?
A: > 1.67 h

Q: What about the EC50 [2] of the same compound?
A: 0.51 nM

Q: And the CC50 (MT2)?
A: > 300000 nM

Q: What about the half-life [11] of the same compound?
A: > 1.67 h

Q: And the Papp [6]?
A: 15 to 49 nm/s

Q: With `COc1cnc(-n2cnc(N)n2)c2[nH]cc(C(=O)C(=O)N3CCN(C(=O)c4ccccc4)[C@H](C)C3)c12` as the compound, how does the remaining at 10 min [1] read?
A: 95%

Q: What about the EC50 [2] of the same compound?
A: 0.17 nM

Q: And the CC50 (MT2)?
A: > 300000 nM

Q: What about the Papp [6] of the same compound?
A: < 15 nm/s

Q: What about the remaining at 10 min [7] of the same compound?
A: 99%

Q: With `CCNC(=O)c1ncn(-c2ncc(OC)c3c(C(=O)C(=O)N4CCN(C(=O)c5ccccc5)CC4)c[nH]c23)n1` as the compound, how does the remaining at 10 min [1] read?
A: 97%

Q: What about the EC50 [2] of the same compound?
A: 0.14 nM

Q: And the solubility [12]?
A: 0.058 mg/mL (≈ 109 µM)

Q: What about the CC50 (MT2) of the same compound?
A: > 300000 nM

Q: What about the Papp [6] of the same compound?
A: < 15 nm/s

Q: And the remaining at 10 min [7]?
A: 100%

Q: What does the source list for `COc1cnc(-n2ccnn2)c2[nH]cc(C(=O)C(=O)N3CCN(C(=O)c4ccccc4)[C@H](C)C3)c12`?
A: remaining at 10 min [1]: 83%; EC50 [2]: 0.08 nM; half-life [3]: 0.7 h; AUC at 24 h [4]: 8.6 µM·h; Vd [5]: 0.49 L/kg; CC50 (MT2): > 150000 nM; Papp [6]: 143 nm/s; remaining at 10 min [7]: 78%; clearance [8]: 0.72 L/h/kg; bioavailability [9]: 59%

Q: For `COc1cnc(-n2ccc(CO)n2)c2[nH]cc(C(=O)C(=O)N3CCN(C(=O)c4ccccc4)[C@H](C)C3)c12`, which remaining at 10 min [1] is on record?
A: 81%

Q: What about the EC50 [2] of the same compound?
A: 0.14 nM

Q: And the half-life [3]?
A: 2.9 h

Q: And the AUC at 24 h [4]?
A: 1.99 µM·h

Q: And the Vd [5]?
A: 1.1 L/kg

Q: What about the CC50 (MT2) of the same compound?
A: > 300000 nM

Q: And the remaining at 10 min [7]?
A: 90%

Q: What about the bioavailability [9] of the same compound?
A: 19%
